pEC50: −log10 of the molar value.
Columns and labels:
[1] = Cytotoxicity against human Huh7.5 cells assessed as cell viability after 72 hrs by MTT assay; format: cell-based, Huh-7
[2] = Selectivity index, ratio of CC50 for human Huh7.5 cells to EC50 for Hepatitis C virus JFH-1 J6 genotype 2a infected in human Huh7.5 cells; format: toxicity, cell-based, Huh-7; conditions: read-out: Ratio CC50/EC50
Hepatitis C virus [3] = test: Antiviral activity against Hepatitis C virus JFH-1 J6 genotype 2a infected in human Huh7.5 cells assessed as inhibition of viral RNA replication after 72 hrs by luciferase reporter gene assay; format: functional, organism-based, Hepacivirus hominis; conditions: subtype 2a JFH1 J6, Huh-7, 72 h
Hepatitis C virus [4] = test: Antiviral activity against Hepatitis C virus JFH-1 J6 genotype 2a infected in human Huh7.5 cells assessed as viral RNA replication at 10 uM after 72 hrs by luciferase reporter gene assay relative to control; conditions: subtype 2a JFH1 J6, Huh-7, 72 h
[5] = Cytotoxicity against human Huh7.5 cells assessed as cell viability at 10 uM after 72 hrs by MTT assay relative to control; format: cell-based, Huh-7; conditions: read-out: Activity
In short: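 Rluc-J6/JFH1 RNA-transfected Huh7.5 cells screened at a single 10 µM for 72 h alongside DMSO, with clemizole as positive control. Renilla luciferase gave replication level and parallel MTT gave viability, each as percent of DMSO; ratio of viability to replication reported.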

[6] = Ratio of cytotoxicity against human Huh7.5 cells assessed as cell viability to antiviral activity against Hepatitis C virus JFH-1 J6 genotype 2a infected in human Huh7.5 cells assessed as inhibition of viral RNA replication; format: toxicity, cell-based, Huh-7

Q: What does the source list for `C/C(=C\c1c[nH]c2cc(C)ccc12)C(=O)Nc1ccc(C(C)(C)C)cc1`?
A: CC50 at 72 h [1]: 25.6 µM; selectivity ratio [2]: 5.7; pEC50 (Hepatitis C virus [3]): 5.35

Q: With `C/C(=C\c1c[nH]c2ccc(C#N)cc12)C(=O)Nc1ccc(C(C)C)cc1` as the compound, how does the CC50 at 72 h [1] read?
A: 137 µM

Q: What about the selectivity ratio [2] of the same compound?
A: 3.6

Q: And the pEC50 (Hepatitis C virus [3])?
A: 4.42

Q: Which CC50 at 72 h [1] does the source give for `Clc1ccc(Cn2c(CN3CCCC3)nc3ccccc32)cc1` [CLEMIZOLE] here?
A: 39.4 µM

Q: What about the selectivity ratio [2] of the same compound?
A: 4.9

Q: What about the Activity at 10 µM (Hepatitis C virus [4]) of the same compound?
A: 23.4%

Q: And the viability at 72 h, 10 µM [5]?
A: 102%

Q: What about the selectivity ratio [6] of the same compound?
A: 4.3

Q: And the pEC50 (Hepatitis C virus [3])?
A: 5.10

Q: Which results are given for `C/C(=C\c1c[nH]c2ccc([N+](=O)[O-])cc12)C(=O)Nc1ccc(C(C)(C)C)cc1`?
A: CC50 at 72 h [1]: 23.1 µM; selectivity ratio [2]: 3.7; pEC50 (Hepatitis C virus [3]): 5.21

Q: For `C/C(=C\c1c[nH]c2cc(C(C)C)ccc12)C(=O)Nc1ccc(C(C)(C)C)cc1`, which CC50 at 72 h [1] is on record?
A: 24.8 µM

Q: What about the selectivity ratio [2] of the same compound?
A: 17

Q: What about the pEC50 (Hepatitis C virus [3]) of the same compound?
A: 5.82

Q: Which results are given for `C/C(=C\c1c[nH]c2ccccc12)C(=O)O`?
A: CC50 at 72 h [1]: > 100 µM; pEC50 (Hepatitis C virus [3]): < 5.00

Q: Which results are given for `CCN(CC)C(=O)/C=C/c1c[nH]c2ccccc12`?
A: CC50 at 72 h [1]: 98.7 µM; selectivity ratio [2]: 1.6; Activity at 10 µM (Hepatitis C virus [4]): 72%; viability at 72 h, 10 µM [5]: 93.8%; selectivity ratio [6]: 1.3; pEC50 (Hepatitis C virus [3]): 4.20

Q: For `C/C(=C\c1c[nH]c2ccccc12)C(=O)NCCN(C)C`, which CC50 at 72 h [1] is on record?
A: > 100 µM

Q: What about the selectivity ratio [2] of the same compound?
A: > 1.6

Q: What about the pEC50 (Hepatitis C virus [3]) of the same compound?
A: 4.19

Q: What does the source list for `C/C(=C\c1c[nH]c2ccc(C)cc12)C(=O)Nc1ccc(C(C)(C)C)cc1`?
A: CC50 at 72 h [1]: 28.1 µM; selectivity ratio [2]: 4.2; pEC50 (Hepatitis C virus [3]): 5.17

Q: For `C/C(=C\c1c[nH]c2ccccc12)C(=O)Nc1ccc(C(C)(C)C)cc1`, which CC50 at 72 h [1] is on record?
A: 17.3 µM

Q: And the selectivity ratio [2]?
A: 7.9

Q: And the pEC50 (Hepatitis C virus [3])?
A: 5.66

Q: Which CC50 at 72 h [1] does the source give for `CC(C)(C)c1ccc(NC(=O)CCc2c[nH]c3ccccc23)cc1` here?
A: 13.6 µM

Q: What about the selectivity ratio [2] of the same compound?
A: 2.3

Q: What about the pEC50 (Hepatitis C virus [3]) of the same compound?
A: 5.21

Q: With `COc1ccc(CNC(=O)/C=C/c2c[nH]c3ccccc23)cc1OC` as the compound, how does the CC50 at 72 h [1] read?
A: 89.5 µM

Q: What about the selectivity ratio [2] of the same compound?
A: 6.9

Q: And the Activity at 10 µM (Hepatitis C virus [4])?
A: 35.1%

Q: What about the viability at 72 h, 10 µM [5] of the same compound?
A: 92.2%

Q: What about the selectivity ratio [6] of the same compound?
A: 2.6

Q: And the pEC50 (Hepatitis C virus [3])?
A: 4.89

Q: With `C/C(=C\c1c[nH]c2ccccc12)C(N)=O` as the compound, how does the CC50 at 72 h [1] read?
A: > 10 µM

Q: What about the pEC50 (Hepatitis C virus [3]) of the same compound?
A: < 5.00

Q: For `C/C(=C\c1c[nH]c2ccc(C#N)cc12)C(=O)Nc1ccc(C)cc1`, which CC50 at 72 h [1] is on record?
A: > 100 µM

Q: What about the pEC50 (Hepatitis C virus [3]) of the same compound?
A: < 4.00

Q: Which CC50 at 72 h [1] does the source give for `COc1ccc2[nH]cc(/C=C(\C)C(=O)Nc3ccc(C(C)(C)C)cc3)c2c1` here?
A: 16.4 µM

Q: And the selectivity ratio [2]?
A: 5.5

Q: And the pEC50 (Hepatitis C virus [3])?
A: 5.52

Q: Which CC50 at 72 h [1] does the source give for `CCOC(=O)/C(C)=C/c1c[nH]c2ccccc12` here?
A: 25.3 µM

Q: What about the selectivity ratio [2] of the same compound?
A: 1.1

Q: What about the pEC50 (Hepatitis C virus [3]) of the same compound?
A: 4.65

Q: What does the source list for `CNC(=O)/C(C)=C/c1c[nH]c2ccccc12`?
A: CC50 at 72 h [1]: > 10 µM; pEC50 (Hepatitis C virus [3]): < 5.00

Q: Which CC50 at 72 h [1] does the source give for `C/C(=C\c1c[nH]c2cc(Br)ccc12)C(=O)Nc1ccc(C(C)(C)C)cc1` here?
A: 68.8 µM

Q: And the selectivity ratio [2]?
A: 5.3

Q: And the pEC50 (Hepatitis C virus [3])?
A: 4.89

Q: With `C/C(=C\c1c[nH]c2ccccc12)C(=O)NCCCn1ccnc1` as the compound, how does the CC50 at 72 h [1] read?
A: > 100 µM

Q: What about the selectivity ratio [2] of the same compound?
A: > 3

Q: What about the pEC50 (Hepatitis C virus [3]) of the same compound?
A: 4.47

Q: Which results are given for `O=C(/C=C/c1c[nH]c2ccccc12)N1CCN(Cc2ccc(C(F)(F)F)cc2)CC1`?
A: CC50 at 72 h [1]: 27.9 µM; selectivity ratio [2]: 1.8; Activity at 10 µM (Hepatitis C virus [4]): 32.4%; viability at 72 h, 10 µM [5]: 81.7%; selectivity ratio [6]: 2.5; pEC50 (Hepatitis C virus [3]): 4.81

Q: Which results are given for `CC(C)(C)c1ccc(NC(=O)/C=C/c2c[nH]c3ccccc23)cc1`?
A: CC50 at 72 h [1]: 10.1 µM; selectivity ratio [2]: 5.2; Activity at 10 µM (Hepatitis C virus [4]): 2.1%; viability at 72 h, 10 µM [5]: 60.1%; selectivity ratio [6]: 28.6; pEC50 (Hepatitis C virus [3]): 5.72

Q: Which results are given for `C/C(=C\c1c[nH]c2ccccc12)C(=O)Nc1ccc(C(F)(F)F)cc1`?
A: CC50 at 72 h [1]: 94.9 µM; selectivity ratio [2]: 2.2; pEC50 (Hepatitis C virus [3]): 4.36

Q: Which CC50 at 72 h [1] does the source give for `COc1cccc2[nH]cc(/C=C(\C)C(=O)Nc3ccc(C(C)(C)C)cc3)c12` here?
A: 34.1 µM

Q: What about the selectivity ratio [2] of the same compound?
A: 1.9

Q: What about the pEC50 (Hepatitis C virus [3]) of the same compound?
A: 4.75

Q: With `CC(C)NC(=O)/C=C/c1c[nH]c2ccccc12` as the compound, how does the CC50 at 72 h [1] read?
A: > 100 µM

Q: And the selectivity ratio [2]?
A: > 1.1

Q: What about the Activity at 10 µM (Hepatitis C virus [4]) of the same compound?
A: 69%

Q: And the viability at 72 h, 10 µM [5]?
A: 106%

Q: What about the selectivity ratio [6] of the same compound?
A: 1.5

Q: And the pEC50 (Hepatitis C virus [3])?
A: 4.03

Q: Which results are given for `C/C(=C\c1c[nH]c2ccccc12)C(=O)NCc1ccco1`?
A: CC50 at 72 h [1]: 39.1 µM; selectivity ratio [2]: 3.5; pEC50 (Hepatitis C virus [3]): 4.95

Q: Which CC50 at 72 h [1] does the source give for `COc1ccc2c(/C=C(\C)C(=O)Nc3ccc(C(C)(C)C)cc3)c[nH]c2c1` here?
A: 30.7 µM

Q: And the selectivity ratio [2]?
A: 3.5

Q: What about the pEC50 (Hepatitis C virus [3]) of the same compound?
A: 5.06

Source: ChEMBL document CHEMBL3120069, “Chemical genetics-based discovery of indole derivatives as HCV NS5B polymerase inhibitors” (Eur J Med Chem, 2014)
